One series has as its target Glutamate NMDA receptor. As to the kind of experiment: In vitro binding to N-methyl-D-aspartate glutamate receptor using [3H]MK-801 (1 nM) and rat brain membrane suspensions. An outline of the steps:
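Test compounds displaced the radioligand, and IC₅₀ values were read from displacement curves. Ki was calculated from IC₅₀ by the Cheng–Prusoff method. Values are means of at least three experiments, with standard deviation.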

Series [1] is described as follows: Partition coefficient (logP). It counts as physicochemical. The following applies: octanol/water. An outline of the steps:
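Lipophilicity (log P) estimated by HPLC analysis.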

Each structure is given as a SMILES string.

As for `Cc1cc(C)cc(N(C)C(=N)Nc2cccc3ccccc23)c1`, the affinity at Glutamate NMDA receptor corresponds to a Ki of 21.9 nM. In series [1], the logP – broadly, the decadic logarithm of the partition coefficient of the neutral form, usually between octanol and water – came out at 2.94. Consider `CN(C(=N)Nc1cccc2ccccc12)c1cccc(I)c1`, for which the Ki (commonly a dissociation constant, usually derived from enzyme kinetics or from competition with a known ligand) at Glutamate NMDA receptor was 4.65 nM. Also, the logP in series [1] worked out at 2.94. The molecule `COc1cccc(N(C)C(=N)Nc2cccc3ccccc23)c1` displayed a Ki on Glutamate NMDA receptor of 43.5 nM. The molecule further yielded a logP in series [1] of 2.26. For `CSc1ccc(Cl)c(NC(=N)N(C)c2cccc(I)c2)c1` the same measures were 3.48 nM and 2.91. With `CSc1ccc(Cl)c(NC(=N)N(C)c2cccc(F)c2)c1`, the logP in series [1] came out at 2.34. `COc1cccc(N(C)C(=N)Nc2cc(SC)ccc2Cl)c1` registered a Ki at Glutamate NMDA receptor of 5.2 nM. This molecule also gave a logP in series [1] of 2.34. `CN(C(=N)Nc1cccc2ccccc12)c1cccc(F)c1` displayed a Ki on Glutamate NMDA receptor of 839 nM. In addition, the logP in series [1] stood at 2.31. For `CSc1ccc(Cl)c(NC(=N)N(C)c2cc(C)cc(C)c2)c1` the same measures were 14 nM and 3.12. For `CCc1cccc(N(C)C(=N)Nc2cc(SC)ccc2Cl)c1`, at Glutamate NMDA receptor, affinity was put at a Ki of 6.28 nM. Further, the logP in series [1] amounted to 3. In turn, `CSc1cccc(N(C)C(=N)Nc2cc(SC)ccc2Cl)c1` [CNS-5161] showed a Ki on Glutamate NMDA receptor of 1.87 nM. Besides, in series [1], the logP is 2.68.
